Assay results taken from ChEMBL document CHEMBL2331437, “Meroterpenoid pigments from the basidiomycete Albatrellus ovinus” (J Nat Prod, 2013).

Legend:
Assay type in all cases: functional, cell-based
[1] = Cytotoxicity against human […] cells after 48 hrs by MTT assay
How it was run: (§1)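 Cells grown in RPMI-1640 or DMEM with 10% FBS, 37 °C, 5% CO2. Seeded at 1 × 10^5 cells/mL; adherent lines allowed 12 h to attach, suspension cells seeded just before dosing. Compounds at various concentrations in triplicate, 48 h. MTT (100 μg per well) 4 h at 37 °C, SDS lysis, OD 595 nm; IC50 by Reed and Muench method.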

[2] = test system: A549; test: Cytotoxicity against human A549 cells after 48 hrs by MTT assay; settings: A549, 48 h; how it was run: as §1
[3] = test system: MCF7; test: Cytotoxicity against human MCF7 cells after 48 hrs by MTT assay; settings: MCF7, 48 h; how it was run: as §1
[4] = test system: HL-60; test: Cytotoxicity against human HL60 cells after 48 hrs by MTT assay; settings: HL-60, 48 h; how it was run: as §1

Structure (SMILES)	IC50 [1] [µM]	IC50 [2] [µM]	IC50 [3] [µM]	IC50 [4] [µM]
CC(C)=CCC/C(C)=C/CC/C(C)=C/CC1=C(O)C(=O)C(C)=C(c2c(O)cc(O)c(C/C=C(\C)CC/C=C(\C)CCC=C(C)C)c2C)C1=O [ALBATRELIN E]	> 40	> 40	> 40	> 40
COc1cc(C)c(O)c2c1C=C[C@@](C)(CC/C=C(\C)CCC=C(C)C)O2 [ALBATRELIN B]	> 40	> 40	> 40	> 40
CC(C)=CCC/C(C)=C/CC[C@]1(C)C=Cc2c(C)cc(O)cc2O1 [ALBATRELIN C]	> 40	> 40	> 40	> 40
COC(=O)c1c(O)cc(O)c(C/C=C(\C)CC/C=C(\C)CCC=C(C)C)c1C [ALBATRELIN A]	> 40	> 40	> 40	> 40
CC(C)=CCC/C(C)=C/CC/C(C)=C/CC12C(=O)C=C(C)C(=O)C1(O)Oc1c3c(c(O)c(C)c12)O[C@](C)(CC/C=C(\C)CCC=C(C)C)C=C3 (stereo partly drawn) [ALBATRELIN F]	> 40	> 40	> 40	> 40
CC(C)=CCC/C(C)=C/CC/C(C)=C/Cc1c(O)cc(C)c2c1oc1c3c(c(O)c(C)c12)O[C@](C)(CC/C=C(\C)CCC=C(C)C)C=C3 [ALBATRELIN D]	> 40	> 40	> 40	> 40
CC(C)=CCC/C(C)=C/CC[C@]1(C)C=Cc2c(O)cc(C)cc2O1 [CONFLUENTIN]	17.1	18.5	23	15.1
